Screens (PubChem)
Rows were chosen to be rich in hits. Some 4.6% of all compounds tested hit in one or more screens of this group.
OX1R antag-1 = blocks the human orexin 1 receptor | CHO/OX1R cells, Fluo-8 calcium fluorescence, orexin A | inhibition, % at 5 µM | 0.43% of 330,000 active | O43613;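 active = inhibition above its plate's threshold, mean inhibition of all tested compounds on the plate plus 3 SD, cut at about 37% in these data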;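 also: 0% = orexin A challenge wells and 100% = SB-334867-A antagonist wells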
GPR7 antag = blocks human GPR7 receptor signaling. P48145. GPR7-expressing cells, fluorescence antagonist assay. inhibition, % at 4.4 µM. 1.1% of 290,000 active; in the data active = inhibition above about 16%, passing the limit was not always enough;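 also: cells stimulated with the agonist NPW; 0% = agonist with vehicle and 100% = vehicle without agonist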
Target sequence (P48145 whole entry, looked up): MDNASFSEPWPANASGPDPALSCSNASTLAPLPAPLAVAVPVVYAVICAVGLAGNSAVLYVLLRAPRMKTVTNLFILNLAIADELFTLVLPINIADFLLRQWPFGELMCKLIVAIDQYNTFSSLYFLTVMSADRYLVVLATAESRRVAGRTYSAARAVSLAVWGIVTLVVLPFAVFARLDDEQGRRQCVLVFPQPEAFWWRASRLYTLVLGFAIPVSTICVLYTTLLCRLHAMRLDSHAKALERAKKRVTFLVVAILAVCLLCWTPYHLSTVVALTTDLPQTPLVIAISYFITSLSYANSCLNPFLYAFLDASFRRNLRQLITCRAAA
CHO parental Ca = counter-screen: ATP calcium response change in parental CHO cells; parental CHO-K1, ATP-induced calcium, Fluo-8 fluorescence; inhibition, % at 5.6 µM; 0.63% of 330,000 active;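 active = inhibition above that plate's mean sample inhibition plus 3 SD, cut at about 26% in these data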;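 also: 0% = ATP-challenged DMSO wells and 100% = DMSO wells without ATP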
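Test system: untransfected parental CHO cell line; also added: ATP stimulus; dosing: 5.6 µM, single dose; signal: calcium-sensitive Fluo-8 fluorescence; measure: percent inhibition of ATP-evoked calcium rise, normalized to controls; benchmarks: low control ATP plus DMSO, high control DMSO only; replication: one well per compound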
TAAR1 antag = antagonists of human TAAR1 | Q96RJ0 | CHO RD-HGA16 TAAR1, Fluo-8 calcium fluorescence, antagonist | inhibition, % at 3 µM | 1.5% of 360,000 active;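 active = inhibition above a per-plate cutoff, the mean inhibition of test compounds on that plate plus 3 SD, cut at about 49% in these data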;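 also: 0% = DMSO plus EC80 beta-PEA response and 100% = DMSO alone without agonist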
Target sequence (Q96RJ0 whole entry, looked up): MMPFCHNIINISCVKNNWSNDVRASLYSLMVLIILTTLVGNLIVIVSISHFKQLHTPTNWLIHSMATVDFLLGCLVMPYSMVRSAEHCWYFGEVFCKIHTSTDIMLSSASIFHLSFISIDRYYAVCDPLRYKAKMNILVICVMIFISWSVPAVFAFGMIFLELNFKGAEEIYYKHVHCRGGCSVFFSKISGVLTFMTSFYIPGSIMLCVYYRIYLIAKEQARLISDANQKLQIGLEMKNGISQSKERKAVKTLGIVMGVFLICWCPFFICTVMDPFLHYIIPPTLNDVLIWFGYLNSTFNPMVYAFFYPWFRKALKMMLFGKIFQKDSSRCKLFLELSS
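Test system: CHO RD-HGA16 cells bearing hTAAR1 | Reagent: β-PEA, EC80 | Compound dosing: 3 µM, single point | Schedule: Dye loading 75 min at 37 °C, then 30 min room temperature | Signal: Calcium fluorescence with Fluo-8 | Evaluation: Percent inhibition of PEA-evoked calcium signal, max/basal emission ratio | Control set: DMSO-only wells and EC80 β-PEA-stimulated wells | Repeats: Singlicate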
TAAR1 ag = human TAAR1 agonism; activation, % at 3 µM; CHO RD-HGA16 TAAR1, Fluo-8 calcium fluorescence; vehicle wells 0%, saturating PEA agonist 100%; 0.99% of 360,000 active; AID 624467; Q96RJ0;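 active = activation above the mean activation of all test compounds in the run plus 3 SD, cut at about 38% in these data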
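Test system: RD-HGA16 (CHO) cells co-expressing Gα16 and hTAAR1 | Doses: Single dose, 3 µM | Schedule: 17-24 h seeding, 75 min 37 °C dye, 30 min RT | Evaluation: % activation from peak over basal fluorescence ratio, DMSO-to-PEA scaled | Technique: Kinetic Fluo-8 calcium fluorescence | Benchmarks: Low control DMSO, high control PEA (EC100)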
OX1R antag-2 = OX1R (human) antagonism; O43613; OX1R-expressing cells, FRET antagonist read-out; inhibition, % at 6.6 µM; 1.8% of 330,000 active; AID 485270; in the data active = inhibition mostly above about 38%, no sharp cut-off; inactive = mostly below about 40%;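 also: 0% = agonist challenge alone and 100% = reference antagonist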
Starred values were filed as active, the others as inactive; · = no result shown.

SMILES	OX1R antag-1	GPR7 antag	CHO parental Ca	TAAR1 antag	TAAR1 ag	OX1R antag-2
Cc1n[nH]c(=O)c2c(NC(=O)CSc3nc4ccccc4c(=O)n3-c3ccc(OC(F)F)cc3)oc(C)c12	-7.9	·	-21.3	1.3	5.1	76.3*
COc1cc(-c2nc3ccccc3nc2-c2ccc(O)c(OC)c2)ccc1O	-8.7	-13.6	-7.7	53.5*	21.3	4.0
CCOc1ccccc1N(CC(=O)Nc1ccc(OC)cc1)S(=O)(=O)c1ccccc1	-26.8	-1.7	-23.7	20.1	1.4	17.9
CC1Cc2cc(-c3csc(NC(=O)Cc4cccs4)n3)ccc2N1S(C)(=O)=O (stereo not drawn)	30.1	-2.8	14.4	61.2*	16.9	17.0
CCOC(=O)/C=c1\s/c(=C(\C#N)C(=O)NC)n(-c2ccccc2)c1=O	-11.2	-14.3	-4.5	15.9	-0.8	40.1
CCn1nc(C(=O)OCC(=O)Nc2nc(-c3ccc(OC)cc3)cs2)c2ccccc2c1=O	-26.8	4.1	-3.3	8.5	4.8	33.4
CCOc1cc(S(=O)(=O)Nc2ccc(CC)cc2)ccc1Cl	-2.9	-11.8	41.9*	14.3	-0.4	12.3
CC1CCCN(CCOc2ccc3ccccc3c2Br)C1 (stereo not drawn)	-16.4	20.1	-1.7	-0.6	11.8	2.8
NC(=O)c1ccsc1NC(=O)COC(=O)c1cc(Cl)ccc1O	-11.2	·	-9.9	43.0	17.0	11.8
O=C(CCCC1=NS(=O)(=O)c2ccccc2N1)N1CCN(c2ccccc2)CC1	-3.2	-17.1	-21.9	15.4	14.2	5.2
Cc1cc(OC(=O)c2cccc(Cl)c2)c([N+](=O)[O-])c(=O)[nH]1	-0.6	14.2	-3.4	-17.6	2.1	2.7
Cc1ccccc1C(=O)N=c1ccn(-c2nc3ccccc3nc2NS(=O)(=O)c2ccccc2)cc1	-12.2	-6.6	-1.8	-10.5	0.5	0.2
O=c1oc(-c2ccccc2[N+](=O)[O-])nc2ccccc12	-2.2	0.8	-9.7	-12.6	-1.2	21.2
O=C(N/N=C/c1cc2c(cc1Cl)OCO2)c1cc(-c2ccccc2)n[nH]1	-21.5	-40.2	-24.2	21.3	1.6	17.1
COc1ccc(S(=O)(=O)N2CCCC2CNC(=O)C(=O)NCc2ccccc2)cc1 (stereo not drawn)	-26.4	·	-2.7	-3.9	0.6	10.8
NS(=O)(=O)c1ccc(CCNC(=O)c2ccc(C#CC3(O)CCCCC3)cc2)cc1	2.7	-0.1	10.7	68.2*	22.9	18.9
COc1ccc(N2CCN(C(=O)CCCCCn3c(=S)[nH]c4ccc(N5CCOCC5)cc4c3=O)CC2)cc1	·	·	·	56.1*	8.8	·
CN1CCN(NC(=O)c2ccc(F)cc2)CC1	-18.3	1.6	7.7	4.1	8.9	2.2
O=C(NCc1nc2ccccc2[nH]1)C1=C[C@@H](c2csc3ccccc23)C[C@@H](OCc2ccc(CO)cc2)O1	-16.6	-7.0	-10.0	48.4	18.9	12.7
CC[C@]12c3[nH]c4ccccc4c3CCN1C(=O)C(CC(=O)NCCCn1ccnc1)C[C@@H]2C(=O)N1CCN(C(=O)C2CC2)CC1 (stereo partly drawn)	-10.4	·	-2.6	8.5	0.7	3.3
O=C(CNc1cccc(Br)c1)Nc1ccc(S(=O)(=O)N2CCCCC2)cc1	·	·	·	-8.7	9.5	·
CC(C)C[C@H]1CN=C(Nc2ccccc2)N1CCc1cccc(F)c1	87.4*	·	50.1*	·	·	8.1
N#Cc1nc(COc2ccccc2)oc1N1CCCCCC1	-22.6	3.3	54.1*	-4.0	-1.9	24.7
CCN(CC)S(=O)(=O)c1ccc(NC(=O)CO/N=C(\N)c2ccccc2)cc1	-10.2	·	9.9	-15.1	2.6	2.7
Cc1noc(C)c1COC(=O)c1ccc2c(c1)OCO2	-4.8	-10.0	0.7	5.0	3.7	6.0
SMILES	OX1R antag-1	GPR7 antag	CHO parental Ca	TAAR1 antag	TAAR1 ag	OX1R antag-2
COC(=O)[C@]12C[C@H](CC(=O)NCCC(C)C)C(=O)N(CCC3=CCCCC3)C1=C[C@H](C(C)(C)C)O[C@@H]2C	·	·	·	-77.0	-1.9	·
Cc1cc(C)nc(SSc2nc(C)cc(C)n2)n1	2.3	-1.1	-7.6	26.2	46.1*	8.4
O=C1C2C3c4ccccc4C(c4ccccc43)[C@@H]2C(=O)N1c1cccnc1 (stereo partly drawn)	-10.8	2.9	-18.4	49.5*	9.1	25.5
CC(C)c1ccc(CCNC(=O)CCNC(=O)c2ccc(Br)cc2)cc1	-27.3	-13.9	-15.8	-13.5	-1.1	12.5
COc1cccc(-c2cc(C(=O)Nc3ccncc3)c3ccccc3n2)c1	-22.7	-16.1	-13.2	39.4	4.9	18.5
Nc1ccc(S(=O)(=O)NCC(=O)OC2CCOC2=O)cc1[N+](=O)[O-] (stereo not drawn)	-8.4	·	-5.0	8.2	5.3	14.2
O=C(COc1ccc(Cl)cc1Cl)Nc1ccccc1NS(=O)(=O)c1cccs1	-10.8	-12.3	19.5	-0.2	5.6	52.1*
COc1cc2c(cc1OC)CN(C(=S)Nc1ccc(OC(F)F)cc1)CC2	4.0	-3.1	45.1*	22.6	1.3	21.8
CCOC(=O)c1ccc(N2CCN(c3ccc(F)cc3)CC2)c(NC(=O)Nc2cccc(OC)c2)c1	10.2	-9.1	5.1	57.8*	8.5	17.9
O=C(N1CCCCCC1)N1CCN(S(=O)(=O)c2cccc([N+](=O)[O-])c2)CC1	-19.1	16.2	-12.3	-3.9	2.1	52.4*
C=CC#CC1(O)CC(C)[N+](C)(C)CC1C (stereo not drawn)	4.0	1.2	-12.1	5.9	6.2	15.5
CCN1C(=O)C(=O)c2cc(C)ccc21	-8.2	·	-5.7	-5.4	7.8	25.4
Cc1ccc(NC(=O)CCn2cnc3ccccc3c2=O)cc1Cl	-27.2	-0.3	-7.4	23.2	39.7*	15.7
O=C(Cc1ccccc1)Nc1nc(-c2ccc(F)c(F)c2)cs1	4.8	1.8	-6.6	56.3*	4.9	15.1
Cc1cc(OCc2ccc(C(=O)n3cccn3)o2)ccc1Cl	-3.7	8.7	-9.3	4.3	5.4	23.1
CCc1nc2c(OCc3ccc(Cl)cc3Cl)cccn2c1N(C=O)Cc1ccc(OC)cc1	·	·	·	-1.2	3.1	·
O=[N+]([O-])c1ccc(S(=O)(=O)NCCc2cn3ccccc3n2)cc1	-11.2	-7.4	-8.1	-11.2	-0.1	42.4*
O=[N+]([O-])/C(=C\Nc1ccc(F)cc1F)S(=O)(=O)c1ccccc1	5.1	3.8	-4.9	-15.5	1.9	-12.5
CC(=O)Nc1cccc(C(=O)OCC(=O)NNC(=O)c2ccc([N+](=O)[O-])cc2)c1	-5.8	·	1.6	-34.3	4.1	52.1*
Cc1ccc(Nc2nc3nonc3[nH]c2=O)cc1Cl	20.5	0.9	28.4	-5.6	4.6	42.6
CCNC(=O)C(=O)Nc1ccc2c(c1)N(S(=O)(=O)c1cccs1)CCC2	-16.8	·	-11.8	-7.3	1.1	18.3
